Test results published in ChEMBL document CHEMBL3414525, “Macrocyclic compounds as anti-cancer agents: design and synthesis of multi-acting inhibitors against HDAC, FLT3 and JAK2” (Eur J Med Chem, 2015).
Active and inactive are the calls of the source. No cut-off for these calls is given here.

What was measured:
[1] = biological target: T1, Tyrosine-protein kinase JAK2 (Homo sapiens, UniProt O60674); assay: Inhibition of human recombinant JAK2 using Z'LYTETry6 peptide substrate after 1 hr by microplate reader
T1 sequence (O60674 whole entry): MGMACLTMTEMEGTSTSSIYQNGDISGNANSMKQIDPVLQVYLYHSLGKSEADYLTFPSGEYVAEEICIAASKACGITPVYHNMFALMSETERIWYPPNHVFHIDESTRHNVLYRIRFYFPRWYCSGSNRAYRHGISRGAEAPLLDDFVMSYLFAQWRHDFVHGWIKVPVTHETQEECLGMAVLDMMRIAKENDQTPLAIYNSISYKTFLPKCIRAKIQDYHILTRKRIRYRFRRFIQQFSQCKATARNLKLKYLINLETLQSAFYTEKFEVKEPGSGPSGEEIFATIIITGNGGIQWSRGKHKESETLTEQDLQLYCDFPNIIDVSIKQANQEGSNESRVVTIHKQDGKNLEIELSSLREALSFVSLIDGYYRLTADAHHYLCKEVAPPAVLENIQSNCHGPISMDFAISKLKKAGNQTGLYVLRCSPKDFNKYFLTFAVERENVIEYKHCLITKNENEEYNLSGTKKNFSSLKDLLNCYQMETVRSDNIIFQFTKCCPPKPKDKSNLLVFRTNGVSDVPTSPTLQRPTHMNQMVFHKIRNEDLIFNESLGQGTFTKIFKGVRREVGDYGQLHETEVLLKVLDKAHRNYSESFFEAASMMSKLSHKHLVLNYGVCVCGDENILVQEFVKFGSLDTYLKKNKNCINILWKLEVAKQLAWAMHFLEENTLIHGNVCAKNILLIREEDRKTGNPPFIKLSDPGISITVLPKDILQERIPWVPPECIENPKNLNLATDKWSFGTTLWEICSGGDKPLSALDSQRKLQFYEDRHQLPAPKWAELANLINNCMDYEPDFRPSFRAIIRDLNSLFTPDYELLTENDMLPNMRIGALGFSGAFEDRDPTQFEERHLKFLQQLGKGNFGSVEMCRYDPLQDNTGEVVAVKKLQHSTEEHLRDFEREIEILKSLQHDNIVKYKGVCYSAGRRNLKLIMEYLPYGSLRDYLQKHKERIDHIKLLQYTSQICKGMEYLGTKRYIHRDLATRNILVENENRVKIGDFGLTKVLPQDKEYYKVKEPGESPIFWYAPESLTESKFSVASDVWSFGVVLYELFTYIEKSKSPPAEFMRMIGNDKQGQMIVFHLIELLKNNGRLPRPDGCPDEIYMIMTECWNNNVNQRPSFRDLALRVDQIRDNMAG

Histone deacetylase = assay: Inhibition of HDAC (unknown origin) using Fluor de Lys substrate after 2 hrs by microplate reader; format: protein assay, Homo sapiens
HEL = assay: Antiproliferative activity against human HEL cells assessed as growth inhibition after 48 hrs by CellTiter-Glo assay; format: functional
[2] = Antiproliferative activity against human HL60 cells assessed as growth inhibition after 48 hrs by CellTiter-Glo assay; format: functional; details: HL-60, 48 h
MV4-11 [3] = assay: Antiproliferative activity against human MV4-11 cells assessed as growth inhibition after 48 hrs by CellTiter-Glo assay; format: functional; details: MV4-11, 48 h
K562 = assay: Antiproliferative activity against human K562 cells assessed as growth inhibition after 48 hrs by CellTiter-Glo assay; format: functional; details: K562, 48 h
[4] = biological target: T2, Receptor-type tyrosine-protein kinase FLT3 (Homo sapiens, UniProt P36888); assay: Inhibition of human recombinant FLT3 after 1 hr by LanthaScreen assay platform
T2 sequence (P36888 whole entry): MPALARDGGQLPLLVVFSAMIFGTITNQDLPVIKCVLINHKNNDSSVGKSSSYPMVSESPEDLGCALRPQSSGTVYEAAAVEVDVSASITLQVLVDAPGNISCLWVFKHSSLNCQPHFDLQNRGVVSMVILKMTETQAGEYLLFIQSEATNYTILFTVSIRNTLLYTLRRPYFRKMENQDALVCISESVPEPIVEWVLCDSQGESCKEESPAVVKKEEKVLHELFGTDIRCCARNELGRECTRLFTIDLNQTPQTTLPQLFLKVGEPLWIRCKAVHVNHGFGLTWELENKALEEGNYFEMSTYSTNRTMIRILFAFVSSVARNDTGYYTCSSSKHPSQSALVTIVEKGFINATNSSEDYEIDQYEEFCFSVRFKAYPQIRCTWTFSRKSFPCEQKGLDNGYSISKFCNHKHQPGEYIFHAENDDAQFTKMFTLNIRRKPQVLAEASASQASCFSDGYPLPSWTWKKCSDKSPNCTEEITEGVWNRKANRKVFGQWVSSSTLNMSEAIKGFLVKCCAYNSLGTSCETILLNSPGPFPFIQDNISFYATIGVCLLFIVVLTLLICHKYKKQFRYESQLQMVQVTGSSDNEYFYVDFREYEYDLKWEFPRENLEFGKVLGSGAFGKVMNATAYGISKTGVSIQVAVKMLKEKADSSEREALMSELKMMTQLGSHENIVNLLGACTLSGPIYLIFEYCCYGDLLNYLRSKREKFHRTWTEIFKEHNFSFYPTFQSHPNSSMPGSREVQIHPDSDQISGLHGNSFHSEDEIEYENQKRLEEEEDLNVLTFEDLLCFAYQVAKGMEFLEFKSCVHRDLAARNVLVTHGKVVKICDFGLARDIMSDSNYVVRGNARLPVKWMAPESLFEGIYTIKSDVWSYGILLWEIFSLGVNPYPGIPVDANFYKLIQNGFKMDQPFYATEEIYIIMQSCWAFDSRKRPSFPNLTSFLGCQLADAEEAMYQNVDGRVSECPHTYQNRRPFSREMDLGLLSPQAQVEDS
How it was run: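 TR-FRET binding format. Recombinant FLT3 incubated 1 h at room temperature with Eu-anti-His antibody, Alexa Fluor 647-labelled kinase tracer 236 and varied compound concentrations. Signal read as the 665/615 nm emission ratio. Values are means ± SD of three independent experiments.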

[5] = Antiproliferative activity against human HCT116 cells assessed as growth inhibition after 48 hrs by SRB assay; format: functional; details: HCT-116, 48 h
[6] = Antiproliferative activity against human OVCAR5 cells assessed as growth inhibition after 48 hrs by SRB assay; format: functional; details: OVCAR-5, 48 h
NCI-H460 = assay: Antiproliferative activity against human NCI-H460 cells assessed as growth inhibition after 48 hrs by SRB assay; format: functional; details: NCI-H460, 48 h
MDA-MB-435 = assay: Antiproliferative activity against human MDA-MB-435 cells assessed as growth inhibition after 48 hrs by SRB assay; format: functional; details: MDA-MB-435, 48 h
MCF7 = assay: Antiproliferative activity against human MCF7 cells assessed as growth inhibition after 48 hrs by SRB assay; format: functional; details: MCF7, 48 h
[7] = biological target: Receptor-type tyrosine-protein kinase FLT3 (Homo sapiens) (UniProt P36888); details: HEL, 0.1 to 0.5 uM
Tubulin (Homo sapiens) = Tubulin (Homo sapiens) (UniProt P68371+Q9H4B7+P0DPH7+P68366+Q13509+Q71U36+P04350+Q3ZCM7+P07437+P68363+Q9BQE3+Q6PEY2+Q13885+Q9BVA1+Q9BUF5); assay: Induction of tubulin acetylation in human MV4-11 cells after 24 hrs by Western blot analysis; format: cell-based
How it was run: (§1)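 Cells plated at 0.2 × 10⁶ per mL with or without varied compound concentrations, incubated 24 h, then lysed in whole-cell lysis buffer. Total extracts run on SDS-PAGE and western blotted with antibodies to acetyl-histone H3, acetyl-tubulin, tubulin, phospho-FLT3 Y591, phospho-JAK2 Y1007/1008, phospho-STAT5 Y694 and phospho-AKT T308. HRP-labelled secondary antibodies used for detection.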

MV4-11 [8] = assay: Inhibition of AKT phosphorylation in human MV4-11 cells after 24 hrs by Western blot analysis; format: cell-based; how it was run: as §1
[9] = biological target: T1, Tyrosine-protein kinase JAK2; assay: Decrease in JAK2 phosphorylation in human HEL cells at 0.1 to 0.5 uM after 24 hrs by Western blot analysis; format: cell-based; how it was run: as §1
[10] = biological target: Histone deacetylase (Homo sapiens) (UniProt Q13547+O15379+Q9UBN7+Q92769+Q9UQL6+Q8WUI4+Q9BY41+Q96DB2+P56524+Q9UKV0+Q969S8); assay: Induction of HDAC-mediated histone H3 acetylation in human MV4-11 cells after 24 hrs by Western blot analysis; format: cell-based; how it was run: as §1
MV4-11 [11] = assay: Inhibition of STAT5 phosphorylation in human MV4-11 cells after 24 hrs by Western blot analysis; format: cell-based; how it was run: as §1

SMILES | IC50 [1] | IC50 (Histone deacetylase) | GI50 (MV4-11 [3]) | GI50 (K562) | IC50 [4] | GI50 (NCI-H460) | GI50 (MDA-MB-435) | GI50 (MCF7) | inhibition [7] | Activity (Tubulin (Homo sapiens)) | inhibition [9] | Activity [10] | GI50 (HEL) | GI50 [2] | GI50 [5] | GI50 [6] | inhibition (MV4-11 [8]) | inhibition (MV4-11 [11])
O=C(CCCCCCC(=O)N1C/C=C/COCc2cccc(c2)-c2ccnc(n2)Nc2cccc(c2)C1)NO | 684 nM | 293 nM | 1410 nM | 4390 nM | 833 nM | – | – | – | – | – | – | – | 5030 nM | 2870 nM | – | – | – | –
O=C(CCCCCN1C/C=C/COCc2cccc(c2)-c2ccnc(n2)Nc2cccc(c2)C1)NO | 594 nM | 123 nM | 520 nM | 2090 nM | 288 nM | – | – | – | – | – | – | – | 680 nM | 2300 nM | – | – | – | –
O=C(CCCCCN1C/C=C/CCOc2cccc(c2)-c2ccnc(n2)Nc2cccc(c2)C1)NO | 1040 nM | 152 nM | 530 nM | 2320 nM | 108 nM | 1600 nM | 2630 nM | 1320 nM | – | – | – | – | 2260 nM | 2620 nM | 1330 nM | 1420 nM | – | –
O=C(CCCCCCCC(=O)N1C/C=C/COCc2cccc(c2)-c2ccnc(n2)Nc2cccc(c2)C1)NO | 835 nM | 334 nM | 780 nM | 2640 nM | 272 nM | – | – | – | – | – | – | – | 4780 nM | 1660 nM | – | – | – | –
O=C(CCCCCCN1C/C=C/COCc2cccc(c2)-c2ccnc(n2)Nc2cccc(c2)C1)NO | 613 nM | 159 nM | 320 nM | 940 nM | 217 nM | 1190 nM | 1500 nM | 1130 nM | – | – | – | – | 700 nM | 900 nM | 900 nM | 1420 nM | – | –
O=C(CCCCCCC(=O)Nc1ccccc1)NO [VORINOSTAT] | > 10000 nM | – | – | – | > 10000 nM | – | – | – | – | – | – | – | – | – | – | – | – | –
O=C(CCCCCCN1C/C=C/CCOc2cccc(c2)-c2ccnc(n2)Nc2cccc(c2)C1)NO | 686 nM | 87 nM | 270 nM | 1020 nM | 87 nM | 1070 nM | 1770 nM | 950 nM | Dose-dependent effect | Dose-dependent effect | Active | Dose-dependent effect | 340 nM | 1030 nM | 820 nM | 1220 nM | Dose-dependent effect | Dose-dependent effect
O=C(CCCCCCCC(=O)N1C/C=C/CCOc2cccc(c2)-c2ccnc(n2)Nc2cccc(c2)C1)NO | – | 355 nM | – | 2020 nM | – | – | – | – | – | – | – | – | 6260 nM | 1950 nM | – | – | – | –

Second part, led by results:

IC50 [1] | IC50 (Histone deacetylase) | GI50 (MV4-11 [3]) | GI50 (K562) | IC50 [4] | GI50 (NCI-H460) | GI50 (MDA-MB-435) | GI50 (MCF7) | inhibition [7] | Activity (Tubulin (Homo sapiens)) | inhibition [9] | Activity [10] | SMILES | GI50 (HEL) | GI50 [2] | GI50 [5] | GI50 [6] | inhibition (MV4-11 [8]) | inhibition (MV4-11 [11])
547 nM | 402 nM | 2060 nM | 4970 nM | 221 nM | – | – | – | – | – | – | – | O=C(CCCCC(=O)N1C/C=C/COCc2cccc(c2)-c2ccnc(n2)Nc2cccc(c2)C1)NO | 2940 nM | 4430 nM | – | – | – | –
392 nM | 158 nM | 370 nM | 1830 nM | 218 nM | 1420 nM | 1880 nM | 1070 nM | – | – | – | – | O=C(CCCCN1C/C=C/COCc2cccc(c2)-c2ccnc(n2)Nc2cccc(c2)C1)NO | 490 nM | 2050 nM | 810 nM | 1130 nM | – | –
246 nM | 848 nM | 1010 nM | 1440 nM | 556 nM | 2250 nM | 2410 nM | 2090 nM | – | – | – | – | O=C(CCCCC(=O)N1C/C=C/CCOc2cccc(c2)-c2ccnc(n2)Nc2cccc(c2)C1)NO | 2110 nM | 1270 nM | 1590 nM | 1520 nM | – | –
170 nM | – | 660 nM | 1230 nM | 42 nM | – | – | – | – | – | – | – | CN1C/C=C/CCOc2cccc(c2)-c2ccnc(n2)Nc2cccc(c2)C1 [ZOTIRACICLIB] | 790 nM | 1130 nM | – | – | – | –
293 nM | 251 nM | 660 nM | 2450 nM | 180 nM | 1770 nM | 2720 nM | 1130 nM | – | – | – | – | O=C(CCCCN1C/C=C/CCOc2cccc(c2)-c2ccnc(n2)Nc2cccc(c2)C1)NO | 510 nM | 3030 nM | 1530 nM | 1220 nM | – | –
558 nM | 310 nM | 5890 nM | 4790 nM | 1260 nM | – | – | – | – | – | – | – | O=C(CCCCCCC(=O)N1C/C=C/CCOc2cccc(c2)-c2ccnc(n2)Nc2cccc(c2)C1)NO | 5250 nM | 6730 nM | – | – | – | –
